# Assay results published in ChEMBL document CHEMBL5104224, “Alkyltriphenylphosphonium turns naphthoquinoneimidazoles into potent membrane depolarizers against mycobacteria” (RSC Med Chem, 2022).
# Active and inactive are the calls of the source. No cut-off for these calls is given here.
# Columns and labels:
# [1] = test system: Mycobacterium tuberculosis variant bovis; test: Antimycobacterial activity against Mycobacterium bovis BCG ATCC 35734 assessed as increase in ROS level at 0.175 to 0.64 uM incubated for 2 hrs by CellROX green reagent fluorescence assay; assay type: functional, organism-based; details: dose 0.175-0.64 µM, DDE = dose-dependent effect
# Method in brief: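 CellROX Green then added to 10 μM final, followed by 30 min at 37°C in the dark. Readout is green fluorescence (Ex 485/Em 520 nm) normalized to OD600. Naphthoquinone positive control, INH negative control.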
# [2] = test system: Mycobacterium tuberculosis variant bovis; test: Induction of oxidative stress Mycobacterium bovis BCG ATCC 35734 expressing pfurA-RFP assessed as activation of pfurA at 0.5 to 2 times MIC90 measured after 24 hrs by fluorescence assay; assay type: functional, organism-based
# Method in brief: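 BCG carrying an integrated pfurA-mCherry reporter (kanamycin-selected). […] Red fluorescence (Ex 587/Em 630 nm) normalized to OD600. INH negative control.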
# [3] = test system: Mycobacterium tuberculosis variant bovis; test: Bactericidal activity against Mycobacterium bovis BCG ATCC 35734 assessed as reduction on colony forming unit at 5 uM measured after 8 days by time killing assay; assay type: functional, organism-based; details: time 8.0 day
# [4] = test system: Mycobacterium tuberculosis variant bovis; test: Bactericidal activity against Mycobacterium bovis BCG ATCC 35734 assessed as reduction on colony forming unit at 15 uM measured upto 14 days by time killing assay; assay type: functional, organism-based; details: time <= 14.0 day
# [5] = test system: Mycobacterium tuberculosis variant bovis; test: Antimycobacterial activity against Mycobacterium bovis BCG ATCC 35734 assessed as inhibition of bacterial growth by two-fold serial broth dilution method; assay type: functional
# Method in brief: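 BCG grown at 37°C in 7H9 broth with 0.05% Tween-80, 0.5% glycerol and 10% ADC. Broth dilution method. MIC50/MIC90 are the concentrations giving 50%/90% growth inhibition versus untreated drug-free controls.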
Structure (SMILES),Activity [1],Activity [2],also measured
CCCCCCCCn1c2c([n+](CCCC)c1C)C(=O)c1ccccc1C2=O.[Br-],Dde,Active,–
CCCCn1c2c([n+](C3CCC4(CCCCC4)CC3)c1C)C(=O)c1ccccc1C2=O.[Br-],Dde,Active,–
Cc1nc2c(n1CCCCCCCCC[P+](c1ccccc1)(c1ccccc1)c1ccccc1)C(=O)c1ccccc1C2=O,–,–,Activity [3]: Active
NNC(=O)c1ccncc1,–,–,Activity [4]: Active
Cc1nc2c(n1CCCCCCCCCCC[P+](c1ccccc1)(c1ccccc1)c1ccccc1)C(=O)c1ccccc1C2=O,–,–,MIC90 [5]: 0.8 µM
